Screening results: PubChem, several laboratories
PABP FP inh = PABP-poly(A) binding inhibition | P11940 | PABP-poly(A) RNA binding, fluorescence polarization | calls only at 35 µM | hit rate 1% among 290,000;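 further: calls also rest on retests at 20 µM and on dose response follow-up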
IMP-1 inhibitor = blocks Pseudomonas aeruginosa IMP-1 metallo-beta-lactamase; purified IMP-1, nitrocefin hydrolysis, epi-absorbance fluorescence; inhibition, % at 5.6 µM; hit rate 0.45% among 290,000; AID 1556;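 active means inhibition above the mean plus 3 SD of all compounds in the same screening run, cut at about 4.5% in these data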
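System: purified recombinant IMP-1 beta-lactamase. Medium: Zinc- and detergent-supplemented HEPES buffer, pH 7.1. Compound: one 5.6 µM dose […]. Schedule: 15 min preincubation plus 25 min reaction at 25 °C. Technique: Epi-absorbance fluorescence, 480 nm excitation, 530 nm emission.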
VIM-2 inh = inhibitors of Pseudomonas aeruginosa VIM-2 metallo-beta-lactamase. purified VIM-2, nitrocefin hydrolysis, epi-absorbance fluorescence. inhibition, % at 5.6 µM. hit rate 0.89% among 290,000;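 active means inhibition above the mean of all tested compounds plus 3 SD, cutoff set per screening run, cut at about 7.5% in these data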;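 further: red hydrolysis product quenches plate fluorescence so inhibitors raise well fluorescence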
PABP1 MLLE inh = blocks PAM2 peptide binding to the PABP1 MLLE domain; P11940; GST-MLLE / FITC-PAM2 fluorescence polarization; hit rate 0.36% among 360,000; inhibition, % at 20 µM; in the data active means inhibition above about 35%, passing the limit was not always enough
eIF4H inh = inhibitors of RNA binding by human eIF4H; hit rate 0.94% among 290,000; inhibition, % at 35 µM; eIF4H fluorescence polarization binding assay;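 further: calls also rest on retests at 20 µM and on dose response follow-up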
Numbers stand for hits; i = inactive; ? = inconclusive; nt = no result shown; + = active, no number; ! = not active in a repeat. Only some compounds are listed: those with a hit (about 2.2% of all), similar ones and a draw of the others. Unless noted, how the calls were made is not given here.

SMILES	PABP FP inh	IMP-1 inhibitor	VIM-2 inh	PABP1 MLLE inh	eIF4H inh
Cn1c2ccccc2c2nnc(SCN3C(=O)c4ccccc4C3=O)nc21	i	nt	nt	nt	i
COc1cc2c(cc1NC(=O)c1ccc(C)c([N+](=O)[O-])c1)oc1ccccc12	i	i	i	i	+
Cc1cccc(N2CCN(C(=O)NC3CCCCC3)CC2C)c1 (stereo unspecified)	i	i	i	i	i
CCN(CC)S(=O)(=O)c1ccc2c(c1)nc(SCn1nnc3ccccc3c1=O)n2CC	i	i	i	43	i
CCOC(=O)CC(=O)CSc1nc(N)c(C#N)c(-c2ccc(Cl)cc2)c1C#N	+	i	i	i	114
CN(C)CCOC(c1ccccc1)c1ccccc1	i	nt	i	i	1.6!
CCCC(=O)Nc1cc(C(=O)O)ccc1Sc1ccccc1	i	i	i	i	i
CCCCc1c(O)nc(SCC(=O)c2ccccc2)[nH]c1=O	i	12	i	39	i
Cc1ccc(NC(=O)Nc2nnc(-c3ccncc3)s2)cc1C	i	i	i	i	i
O=C1CC(c2ccc(O)cc2)Oc2cc(O)cc(O)c21 (stereo unspecified)	i	i	i	i	i
COc1ccc(CNc2ccc(S(N)(=O)=O)cc2)cc1	i	i	i	57	i
CN(C)S(=O)(=O)c1ccc(N2CCCC2)c(C(=O)Nc2nc3ccc(F)cc3s2)c1	+	i	i	i	+
O=C(Nc1ccc(F)cc1)C1CCC(CNc2c(N3CCCCC3)c(=O)c2=O)CC1 (stereo unspecified)	i	i	i	i	i
NC(N)=NS(=O)(=O)c1ccc(NC(=S)NC(=O)c2ccc(Br)cc2)cc1	i	i	i	i	i
Cc1ccc(C(=O)NC(=S)NNS(=O)(=O)c2ccccc2)cc1	i	i	i	41	i
CC(=O)NCCn1c(C)cc2ccccc21	+	nt	nt	i	94
CCSc1ncc(Cl)c(C(=O)Nc2ccc(S(=O)(=O)Nc3ncccn3)cc2)n1	i	i	i	i	i
CCOC(=O)c1c(C)[nH]c(C)c1S(=O)(=O)NC(CC)CN1CCOCC1 (stereo unspecified)	+	i	i	i	94
CCCNC(=O)c1cc(C2CCCCN2C(=O)c2ccc3c(c2)CCO3)on1 (stereo unspecified)	nt	nt	nt	i	nt
CN(C)S(=O)(=O)c1cccc(NC(=S)N/N=C/c2cc(Br)ccc2O)c1	i	i	i	i	i
CCOCCCNC(=S)N1CCC(NC(=O)c2ccco2)CC1	+	i	i	i	i
COc1ccc(S(=O)(=O)C(C#N)c2nc3ccccc3nc2N2CCCCC2)cc1 (stereo unspecified)	+	i	i	i	97
O=C1C(C=NCCCn2ccnc2)=C(O)c2ccccc21	nt	i	i	i	nt
CCOC(=O)c1cnc2c(C(=O)OC)cccc2c1NCCN1CCOCC1	i	i	i	i	i
CCCOc1cccc(C(=O)NC(=S)Nc2ccc(N3CCN(C)CC3)cc2)c1	i	i	12	i	i
SMILES	PABP FP inh	IMP-1 inhibitor	VIM-2 inh	PABP1 MLLE inh	eIF4H inh
COc1ccc([N+](=O)[O-])cc1NCc1c(F)cccc1F	nt	nt	nt	i	nt
CCn1c(NC(=O)Nc2cccc(C)c2C)cc2sccc21	+	i	i	i	87
COc1ccc(N(CC(=O)NCc2ccco2)S(=O)(=O)c2ccc(C)cc2)cc1OC	i	i	i	i	i
c1cc2c3c(cccc3c1)NC1(CCCC1)N2	nt	nt	nt	43	nt
CNc1ccc(-c2ccccc2CO)cn1	nt	nt	nt	i	nt
O=c1c2ccccc2oc2ccc(NCCCn3ccnc3)cc12	i	i	11	i	i
Cc1ccc2c(CN3CCOCC3)cc(=O)oc2c1C	i	i	i	i	i
NC(=O)C1CCN(C(=O)COc2ccc3c4c(c(=O)oc3c2)CCCC4)CC1	i	i	11	i	i
Fc1cccc(Cl)c1C1Nc2cccc3cccc(c23)N1	+	i	i	i	96
CC(=O)NC(c1cccc(F)c1)c1nc(-c2ccccc2)cs1 (stereo unspecified)	nt	nt	nt	i	nt
O=C(O)c1cccc(S(=O)(=O)NNc2ccccc2C(F)(F)F)c1	i	25	i	i	i
O=C(NC(=S)Nc1cccnc1)c1cccs1	i	i	i	39	i
COc1ccc(-c2cc(C3CC3)nc(N)c2C#N)cc1	i	i	8.8	i	i
CC(C)c1nnc(NC(=O)c2cccc(-n3cnnn3)c2)s1	i	i	i	i	i
CCC(=O)NCCCc1nc2ccccc2n1Cc1ccccc1F	+	i	i	i	i
N#Cc1c(N)nc(SCC(=O)C23CC4CC(CC(C4)C2)C3)c(C#N)c1-c1ccc(Cl)cc1	i	i	i	i	i
Cc1c(NC(=S)NC(=O)c2cc3ccccc3o2)cccc1C(=O)O	i	i	i	39	i
COc1cc(C(=O)NCCC(=O)NC2CCC(C)CC2)cc(OC)c1OC (stereo unspecified)	i	i	i	i	i
Cc1ccc(-n2c(-c3cccc(C)c3)n[nH]c2=S)cc1	i	i	i	i	i
Cc1nc(CCNC(=O)CC2C(=O)NCCN2Cc2ccccc2)sc1C (stereo unspecified)	i	5.0	i	38	i
CCn1c(SCc2ccccc2F)nnc1-c1ccncc1	i	i	i	i	i
CN1CCN(c2nc(-c3ccccc3)c3cc(Cl)ccc3n2)CC1	i	i	i	i	i
S=c1[nH]nc(-c2ccc3ccccc3n2)n1-c1ccccc1	i	i	i	i	i
O=C1C2C3C=CC(C3)C2C(=O)N1c1cccc2cccnc12 (stereo unspecified)	i	i	i	i	i
O=C1C(=O)N(c2ccccn2)C(c2cccc([N+](=O)[O-])c2)/C1=C(/O)c1ccc(Br)cc1 (stereo unspecified)	i	i	i	i	i
O=C(C=Cc1ccco1)c1ccco1	nt	nt	nt	i	nt
COC(=O)CSc1[nH]c2ccccc2c1[N+](=O)[O-]	i	i	i	39	i
CCCCCCC(=O)NN1CCN(C)CC1	i	8.0	i	i	i
COc1cc(/C=c2\s/c(=C(/C#N)C(=O)N3CCCC3)n(-c3ccccc3)c2=O)ccc1O	+	i	i	i	80
CC(C)C(OC(=O)CN1C(=O)c2ccccc2C1=O)C(=O)NC1CCCC1 (stereo unspecified)	i	i	i	i	i
